Measurements gathered from unrelated publications.
Compare with care: the assays were run in different laboratories.
Target: Casein kinase I isoform epsilon (CSNK1E, Homo sapiens, UniProt P49674)

SMILES	read-out	method	concentration	remaining binding
Nc1ncc2c(n1)-c1c([nH]c3ccc(C#CC4CC4)cc13)CCCC2	binding	competition with immobilised ligand	1 µM	100%
COc1cnc(Nc2cccc(S(N)(=O)=O)c2)nc1N1CCN(c2ccccc2)CC1	binding	competition with immobilised ligand	1 µM	100%
CN(C)c1nccc(-c2cnc3ncccn23)n1	binding		1 µM	65%
O=C(c1ccc(Nc2ncc(Cl)c(-c3cc4ccccc4s3)n2)cc1)N1CCC(N2CCCC2)CC1	binding	competition with immobilised ligand	1 µM	100%
Cc1c(NC(=O)c2cc(C(N)=O)nc3cc(F)ccc23)c(C(F)(F)F)nn1Cc1ccc(C(C)(C)C)cc1	cell-free assay	competition with immobilised ligand	1 µM	91%
COc1cnc(Nc2cccc(S(N)(=O)=O)c2)nc1N1CCN(c2ccccc2)C(=O)C1	binding	competition with immobilised ligand	1 µM	100%
O=C(c1ccc(Nc2nccc(-c3cc4ccccc4s3)n2)cc1)N1CCC(N2CCCC2)CC1	binding	competition with immobilised ligand	1 µM	100%
CC(=O)N1CCC(c2ccc(C(=O)NC(=N)N)cc2C(F)(F)F)CC1	cell-free assay	competition with immobilised ligand	1 µM	100%
COc1ncc2cc3ccccc3nc2c1C#N	cell-free assay	competition with immobilised ligand	5 µM	86%
F[C@@H]1CCN(c2nccc(-c3cnn4ncccc34)n2)C1	binding		1 µM	85%
O=C(NCC1CCOCC1)c1n[nH]cc1NC(=O)c1c(F)cccc1F	binding	competition with immobilised ligand	1 µM	81%
CN(c1ccnc(CNc2nc(Nc3ccc4c(c3)CC(=O)N4)ncc2C(F)(F)F)n1)S(C)(=O)=O	cell-free assay	competition with immobilised ligand	1 µM	100%
CN(c1nccc(-c2cnn3ncccc23)n1)C1CC1	binding		1 µM	100%
c1cncc(-c2cccc(Nc3nccc(NC4CCCCC4)n3)c2)c1	binding	competition with immobilised ligand	10 µM	11%
COc1ccnn2ncc(-c3ccnc(N(C)C)n3)c12	binding		1 µM	75%
CNCc1ccccc1-c1csc([C@@H](C)Nc2nc(C)nc3cc(OC)c(OC)cc23)c1	cell-free assay	competition with immobilised ligand	1 µM	99%
C[C@@H]1CCN(c2nccc(-c3cnn4ncccc34)n2)C1	binding		1 µM	86%
Cc1cc(C)c(-n2ccn3nc(-c4cccnc4)cc23)cc1NC(=O)c1cc(C#N)cc(S(F)(F)(F)(F)F)c1	cell-free assay	competition with immobilised ligand	0.1 µM	98.7%
N[C@@H]1CCN(c2nccc(-c3cnn4ncccc34)n2)C1	binding		1 µM	31%
O=C(NCCCN1CCOCC1)c1ccc(Nc2nccc(-c3cc4ccccc4s3)n2)cc1	binding	competition with immobilised ligand	1 µM	100%
CN(C)c1ncc(F)c(-c2cnn3ncccc23)n1	binding		1 µM	100%
CC(=O)N1CCC(c2ccc(C(=O)NC3=NCCN3)cc2C(F)(F)F)CC1	cell-free assay	competition with immobilised ligand	1 µM	100%
